We go through eight compounds from ChEMBL document CHEMBL1140938, “Structural requirements for a lipoamino acid in modulating the anticonvulsant activities of systemically active galanin analogues” (J Med Chem, 2009).

For one data set, the target named is T1, Galanin receptor type 1 (Homo sapiens, UniProt P47211).
T1 sequence (P47211 whole entry): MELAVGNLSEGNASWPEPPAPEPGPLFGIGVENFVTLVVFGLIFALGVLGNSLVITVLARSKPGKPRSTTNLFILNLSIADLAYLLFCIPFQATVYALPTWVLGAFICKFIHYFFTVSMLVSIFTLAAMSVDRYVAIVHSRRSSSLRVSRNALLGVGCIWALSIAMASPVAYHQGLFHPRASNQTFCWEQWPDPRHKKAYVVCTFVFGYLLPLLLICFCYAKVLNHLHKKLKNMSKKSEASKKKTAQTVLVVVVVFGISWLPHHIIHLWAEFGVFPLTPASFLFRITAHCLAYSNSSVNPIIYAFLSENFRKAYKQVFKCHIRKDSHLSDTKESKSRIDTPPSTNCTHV
The data set can be described thus: Displacement of europium labeled galanin from human recombinant GalR1 receptor by time-resolved fluorescence binding assay. In a few lines: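 Competition binding on membranes from recombinant human GalR1 or GalR2 versus 2 nM europium-labeled galanin; 90 min incubation at room temperature, four washes (50 mM Tris-HCl pH 7.5, 5 mM MgCl2), enhancement solution 30 min at room temperature, time-resolved fluorescence read.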

The next data set has as its target T2, Galanin receptor type 2 (Homo sapiens, UniProt O43603).
T2 sequence (O43603 whole entry): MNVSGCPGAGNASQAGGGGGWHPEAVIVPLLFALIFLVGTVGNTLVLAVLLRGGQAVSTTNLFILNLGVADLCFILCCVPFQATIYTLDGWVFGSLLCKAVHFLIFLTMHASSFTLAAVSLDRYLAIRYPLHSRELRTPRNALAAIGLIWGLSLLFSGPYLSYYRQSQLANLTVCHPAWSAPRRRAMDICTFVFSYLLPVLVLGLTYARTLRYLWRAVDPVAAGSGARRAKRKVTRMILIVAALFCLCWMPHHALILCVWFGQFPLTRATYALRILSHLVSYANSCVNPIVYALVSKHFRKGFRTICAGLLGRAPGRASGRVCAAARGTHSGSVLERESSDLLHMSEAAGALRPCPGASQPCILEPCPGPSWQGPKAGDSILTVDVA
The data set can be described thus: Displacement of europium labeled galanin from human recombinant GalR2 receptor by time-resolved fluorescence binding assay. In a few lines:
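Competition binding on membranes from recombinant human GalR1 or GalR2 versus 2 nM europium-labeled galanin; 90 min incubation at room temperature, four washes (50 mM Tris-HCl pH 7.5, 5 mM MgCl2), enhancement solution 30 min at room temperature, time-resolved fluorescence read. Ki from nonlinear sigmoidal variable-slope fit, one-site reversible model, tracer Kd held at 4.3 nM.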

Data set [1] is described as follows: Lipophilicity, log D by HPLC method. It is filed as physicochemical. Summed up:
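HPLC retention times were measured on a linear gradient of 20% to 100% buffer B (0.1% TFA in 90% aqueous acetonitrile; A was 0.1% TFA in water) over 40 min. Five analogs were calibrated by shake flask: 400 µg peptide in 1 mL PBS shaken with an equal volume of water-saturated octanol for 24 h, aqueous phase quantified by HPLC. LogD was calculated from the linear correlation with retention time.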

Consider `CNCC(=O)N[C@@H](Cc1c[nH]c2ccccc12)C(=O)N[C@H](C(=O)N[C@@H](CC(C)C)C(=O)N[C@@H](CC(N)=O)C(=O)N[C@@H](CO)C(=O)N[C@@H](C)C(=O)NCC(=O)N[C@@H](Cc1ccc(O)cc1)C(=O)N[C@@H](CC(C)C)C(=O)N[C@@H](CC(C)C)C(=O)NCC(=O)N1CCC[C@H]1C(=O)N[C@@H](CCCCN)C(=O)N[C@@H](CCCCN)C(=O)N[C@@H](CCCCNC(=O)COCCOCCOCCOCCOC)C(=O)N[C@@H](CCCCN)C(N)=O)[C@@H](C)O`, for which the inhibition constant (Ki) – broadly, a dissociation constant, usually derived from enzyme kinetics or from competition with a known ligand – on Galanin receptor type 1 came out at 0.5 nM; at Galanin receptor type 2 it was 20.5 nM. Consider `CCCCCCCCCC(=O)NCCCC[C@H](NC(=O)[C@H](CCCCN)NC(=O)[C@H](CCCCN)NC(=O)[C@@H]1CCCN1C(=O)CNC(=O)[C@H](CC(C)C)NC(=O)[C@H](CC(C)C)NC(=O)[C@H](Cc1ccc(O)cc1)NC(=O)CNC(=O)[C@H](C)NC(=O)[C@H](CO)NC(=O)[C@H](CC(N)=O)NC(=O)[C@H](CC(C)C)NC(=O)[C@@H](NC(=O)[C@H](Cc1c[nH]c2ccccc12)NC(=O)CNC)[C@@H](C)O)C(=O)N[C@@H](CCCCN)C(N)=O`, for which the results for the Ki at Galanin receptor type 1 and on Galanin receptor type 2 were 1.3 nM and 14.4 nM, respectively. The like results for `CCCCCCCCCCCCCC(=O)NCCCC[C@H](NC(=O)[C@H](CCCCN)NC(=O)[C@H](CCCCN)NC(=O)[C@@H]1CCCN1C(=O)CNC(=O)[C@H](CC(C)C)NC(=O)[C@H](CC(C)C)NC(=O)[C@H](Cc1ccc(O)cc1)NC(=O)CNC(=O)[C@H](C)NC(=O)[C@H](CO)NC(=O)[C@H](CC(N)=O)NC(=O)[C@H](CC(C)C)NC(=O)[C@@H](NC(=O)[C@H](Cc1c[nH]c2ccccc12)NC(=O)CNC)[C@@H](C)O)C(=O)N[C@@H](CCCCN)C(N)=O` were, in that order, 2.6 nM and 18.2 nM. The like results for `CCCCCCCCCCCC(=O)NCCCC[C@H](NC(=O)[C@H](CCCCN)NC(=O)[C@H](CCCCN)NC(=O)[C@@H]1CCCN1C(=O)CNC(=O)[C@H](CC(C)C)NC(=O)[C@H](CC(C)C)NC(=O)[C@H](Cc1ccc(O)cc1)NC(=O)CNC(=O)[C@H](C)NC(=O)[C@H](CO)NC(=O)[C@H](CC(N)=O)NC(=O)[C@H](CC(C)C)NC(=O)[C@@H](NC(=O)[C@H](Cc1c[nH]c2ccccc12)NC(=O)CNC)[C@@H](C)O)C(=O)N[C@@H](CCCCN)C(N)=O` were, in that order, 1.4 nM and 16.1 nM. The like results for `CCCCCCCC(=O)NCCCC[C@H](NC(=O)[C@H](CCCCN)NC(=O)[C@H](CCCCN)NC(=O)[C@@H]1CCCN1C(=O)CNC(=O)[C@H](CC(C)C)NC(=O)[C@H](CC(C)C)NC(=O)[C@H](Cc1ccc(O)cc1)NC(=O)CNC(=O)[C@H](C)NC(=O)[C@H](CO)NC(=O)[C@H](CC(N)=O)NC(=O)[C@H](CC(C)C)NC(=O)[C@@H](NC(=O)[C@H](Cc1c[nH]c2ccccc12)NC(=O)CNC)[C@@H](C)O)C(=O)N[C@@H](CCCCN)C(N)=O` were, in that order, 0.7 nM and 14.9 nM. As to `CCCCCCCCCCCCCCCCCC(=O)NCCCC[C@H](NC(=O)[C@H](CCCCN)NC(=O)[C@H](CCCCN)NC(=O)[C@@H]1CCCN1C(=O)CNC(=O)[C@H](CC(C)C)NC(=O)[C@H](CC(C)C)NC(=O)[C@H](Cc1ccc(O)cc1)NC(=O)CNC(=O)[C@H](C)NC(=O)[C@H](CO)NC(=O)[C@H](CC(N)=O)NC(=O)[C@H](CC(C)C)NC(=O)[C@@H](NC(=O)[C@H](Cc1c[nH]c2ccccc12)NC(=O)CNC)[C@@H](C)O)C(=O)N[C@@H](CCCCN)C(N)=O`, the figures for the Ki on Galanin receptor type 1 and at Galanin receptor type 2 were 4 nM and 15 nM, respectively. With `CCCCCCCC(=O)NCCCC[C@H](NC(=O)[C@H](CCCCN)NC(=O)[C@H](CCCCN)NC(=O)[C@@H]1CCCN1C(=O)CNC(=O)[C@H](CC(C)C)NC(=O)[C@H](CC(C)C)NC(=O)[C@H](Cc1ccc(O)cc1)NC(=O)CNC(=O)[C@H](C)NC(=O)[C@H](CO)NC(=O)[C@H](CC(N)=O)NC(=O)[C@H](CC(C)C)NC(=O)[C@@H](NC(=O)[C@H](Cc1c[nH]c2ccccc12)OC(=O)CNC)[C@@H](C)O)C(=O)N[C@@H](CCCCN)C(N)=O`, in data set [1], the pH-dependent lipophilicity (logD) (as a rule, lipophilicity at a set pH, counting ionised and neutral species) worked out at 0.78. Same read-out and setting: as for `CCCCCCCCCCCCCCCCCC(=O)NCCCC[C@H](NC(=O)[C@H](CCCCN)NC(=O)[C@H](CCCCN)NC(=O)[C@@H]1CCCN1C(=O)CNC(=O)[C@H](CC(C)C)NC(=O)[C@H](CC(C)C)NC(=O)[C@H](Cc1ccc(O)cc1)NC(=O)CNC(=O)[C@H](C)NC(=O)[C@H](CO)NC(=O)[C@H](CC(N)=O)NC(=O)[C@H](CC(C)C)NC(=O)[C@@H](NC(=O)[C@H](Cc1c[nH]c2ccccc12)OC(=O)CNC)[C@@H](C)O)C(=O)N[C@@H](CCCCN)C(N)=O`, the figure is 1.35.
